Assay results as given in ChEMBL document CHEMBL1148102, “New chlorinated diphenyl ethers from an Aspergillus species” (J Nat Prod, 2002).
pIC50: −log10 of the molar value. ≈ marks a conversion by molar mass, not a printed value. Calls of active or inactive are those of the source. The rule behind the calls is not given here.

Assays:
Caenorhabditis elegans = experiment: Antinematodal activity against Caenorhabditis elegans after 16 to 24 hrs; type: functional
Outline: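 Model nematode C. elegans exposed to compounds in a bioassay. Lethality was scored over 16-24 h and reported as the concentration in ppm lethal to 90% (LD90) or 50% (LD50) of worms.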

Rhizoctonia solani = experiment: Antimicrobial activity against Rhizoctonia solani at <200 ppm; type: functional, organism-based
Outline: (§1)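 Antifungal test by the dialysis membrane overlay technique against the phytopathogenic fungus. Compounds were assessed at concentrations below 200 ppm.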

Gaeumannomyces tritici = experiment: Antimicrobial activity against Gaeumannomyces graminis var. tritici at <200 ppm; type: functional, organism-based; outline: as §1
Endothelin-1 receptor = biological target: T1, Endothelin-1 receptor (Rattus norvegicus, UniProt P26684); experiment: Displacement of endothelin-1 from ETA receptor in rat A10 cells; type: cell-based
T1 sequence (P26684 whole entry): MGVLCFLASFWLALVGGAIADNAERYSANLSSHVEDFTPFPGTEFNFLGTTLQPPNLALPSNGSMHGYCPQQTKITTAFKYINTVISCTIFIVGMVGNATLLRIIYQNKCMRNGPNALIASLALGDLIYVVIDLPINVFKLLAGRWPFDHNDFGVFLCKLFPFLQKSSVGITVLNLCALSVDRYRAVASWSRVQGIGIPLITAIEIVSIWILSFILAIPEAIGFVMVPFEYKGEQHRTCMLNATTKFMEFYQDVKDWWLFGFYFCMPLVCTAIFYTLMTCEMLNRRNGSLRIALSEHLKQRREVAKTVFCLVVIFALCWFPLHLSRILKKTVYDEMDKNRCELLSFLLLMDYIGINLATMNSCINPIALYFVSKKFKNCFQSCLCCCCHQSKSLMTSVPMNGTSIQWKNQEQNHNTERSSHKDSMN

Escherichia coli = experiment: Antimicrobial activity against Escherichia coli at <200 ppm; type: functional, organism-based

SMILES	LD90 (Caenorhabditis elegans) [ppm]	Activity (Rhizoctonia solani)	Activity (Gaeumannomyces tritici)	pIC50 (Endothelin-1 receptor)	Activity (Escherichia coli)	LC50 (Caenorhabditis elegans; Caenorhabditis elegans, read-out: LD50 (the source's name)) [µg/mL]
COC(=O)c1cc(O)cc(OC)c1Oc1cc(C)cc(O)c1C(=O)O [ASTERRIC ACID]	50	inactive	inactive	5.00	inactive	–
COC(=O)c1cc(O)cc(OC)c1Oc1cc(C)cc(O)c1C(=O)OC [METHYL ASTERRATE]	75	inactive	inactive	–	inactive	–
COC(=O)c1cc(O)cc(OC)c1Oc1cc(C)c(Cl)c(O)c1C(=O)OC [METHYL CHLOROASTERRATE]	–	inactive	inactive	–	inactive	100 (≈ 252 µM)
COC(=O)c1cc(O)cc(OC)c1Oc1c(Cl)c(C)c(Cl)c(O)c1C(=O)OC [METYL DICHLOROASTERRATE]	75	inactive	inactive	–	inactive	–
COC(=O)c1cc(O)cc(OC)c1C(=O)c1c(O)cc(C)cc1O [SULOCHRIN]	50	inactive	inactive	–	inactive	–
